# From ChEMBL document CHEMBL1944518, “AlCl3 induced (hetero)arylation of 2,3-dichloroquinoxaline: a one-pot synthesis of mono/disubstituted quinoxalines as potential antitubercular agents” (Bioorg Med Chem, 2012)
# pIC50: −log10 of the molar value.
# Molecular target: T1, Secreted chorismate mutase (Mycobacterium tuberculosis, UniProt P9WIB9)
# T1 sequence (P9WIB9 whole entry): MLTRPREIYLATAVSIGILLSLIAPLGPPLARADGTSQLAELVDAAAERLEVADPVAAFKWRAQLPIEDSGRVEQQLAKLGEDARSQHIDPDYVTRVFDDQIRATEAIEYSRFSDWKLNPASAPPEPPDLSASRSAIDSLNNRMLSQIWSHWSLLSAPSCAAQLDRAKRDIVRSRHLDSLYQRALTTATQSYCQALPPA
# Test: (§1) Inhibition of Mycobacterium tuberculosis chorismate mutase expressed in Escherichia coli BL21 assessed as conversion of chorismate to prephenate after 5 mins by Spectrophotometry
row,SMILES,pIC50
1,Fc1cc2[nH]cc(-c3nc4ccccc4nc3Cl)c2cc1F,4.70

# Molecular target: T2, Secreted chorismate mutase (Mycobacterium tuberculosis) (UniProt P9WIB9)
# T2 sequence (whole entry): T1 sequence (P9WIB9 whole entry)
# Test: as §1
row,SMILES,inhibition
1,Fc1cc2[nH]cc(-c3nc4ccccc4nc3Cl)c2cc1F,Dose-dependent effect

# Molecular target: T2, Secreted chorismate mutase (Mycobacterium tuberculosis)
# Test: Inhibition of Mycobacterium tuberculosis chorismate mutase expressed in Escherichia coli BL21 assessed as conversion of chorismate to prephenate at 50 uM after 5 mins by Spectrophotometry
# Method in brief: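 MtCM purified by Ni-NTA from BL21(DE3) carrying pET22b/MtCM; 180 pmol started on 4 mM chorismate (Tris-HCl pH 7.5, EDTA, BSA, β-mercaptoethanol) with effector at 50 μM, 37 °C, 5 min, quenched with 1 N HCl. Absorbance at 274 nm, corrected for compound and no-enzyme blanks; % inhibition = 100 − residual activity.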
row,SMILES,inhibition [%]
1,Oc1ccc(-c2nc3ccccc3nc2Cl)c2ccccc12,35
2,Fc1cc2[nH]cc(-c3nc4ccccc4nc3-c3c[nH]c4ccc(Br)cc34)c2cc1F,27
3,COc1ccc2c(-c3nc4ccccc4nc3-c3c[nH]c4ccccc34)c[nH]c2c1,45
4,Fc1cc2[nH]cc(-c3nc4ccccc4nc3Cl)c2cc1F,64
5,Oc1ccc2ccccc2c1-c1nc2ccccc2nc1-c1c[nH]c2ccc(Br)cc12,35
6,Oc1ccc(-c2nc3ccccc3nc2-c2c[nH]c3ccc(Br)cc23)c(O)c1,21
7,COc1ccc2c(-c3nc4ccccc4nc3Cl)c[nH]c2c1,42
8,Oc1ccc(-c2nc3ccccc3nc2Cl)c(O)c1,31
9,Brc1ccc2[nH]cc(-c3nc4ccccc4nc3-c3c[nH]c4ccccc34)c2c1,31
10,COc1ccc2[nH]cc(-c3nc4ccccc4nc3Cl)c2c1,36
